How the values were obtained:
[1] = molecular target: T1, 17-beta-hydroxysteroid dehydrogenase type 3 (Homo sapiens) (UniProt P37058); test: Inhibition of type-3 17 beta-hydroxysteroid dehydrogenase expressed in HEK293 cells at 3 uM 37 degree C pH 7.4; assay type: cell-based
T1 sequence (whole entry): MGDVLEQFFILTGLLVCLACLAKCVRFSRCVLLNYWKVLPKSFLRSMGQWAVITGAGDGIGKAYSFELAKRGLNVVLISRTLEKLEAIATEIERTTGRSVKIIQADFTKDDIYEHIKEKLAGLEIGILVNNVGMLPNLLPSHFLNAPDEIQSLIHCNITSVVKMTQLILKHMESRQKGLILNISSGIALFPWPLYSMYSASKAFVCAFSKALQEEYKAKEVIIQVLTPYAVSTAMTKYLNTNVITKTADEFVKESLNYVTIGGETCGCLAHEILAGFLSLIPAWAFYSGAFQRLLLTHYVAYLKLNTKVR
In short: (§1)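 Human type 3 17β-HSD was transfected into HEK-293 cells by calcium phosphate. The cells were sonicated in 50 mM Na phosphate pH 7.4 with 20% glycerol and 1 mM EDTA. The 100000g microsomal pellet served as enzyme. The reaction ran at 37 °C in the same buffer with 2 mM NADPH and 0.1 μM [14C]-Δ4-dione, reading conversion to testosterone. Percent inhibition was taken at 0.3 or 3 μM inhibitor.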

[2] = molecular target: T1, 17-beta-hydroxysteroid dehydrogenase type 3 (Homo sapiens); test: Inhibition of type-3 17 beta-hydroxysteroid dehydrogenase expressed in HEK293 cells at 0.3 uM 37 degree C pH 7.4; assay type: cell-based; in short: as §1
[3] = molecular target: T2, 17-beta-hydroxysteroid dehydrogenase type 3 (Homo sapiens, UniProt P37058); test: Inhibition of type-3 17 beta-hydroxysteroid dehydrogenase expressed in HEK293 cells at 37 degree C pH7.4; assay type: cell-based
T2 sequence (P37058 whole entry): T1 sequence (whole entry)
In short: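 HEK-293 cells were transfected with human type 3 17β-HSD, and their 100000g microsomes served as enzyme. Incubation was at 37 °C in 50 mM Na phosphate pH 7.4 with 20% glycerol, 1 mM EDTA, 2 mM NADPH and 0.1 μM [14C]-Δ4-dione. Several inhibitor concentrations were tested. Percent transformation to testosterone was plotted against inhibitor concentration, and IC50 was computed from the curve.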

[4] = molecular target: T1, 17-beta-hydroxysteroid dehydrogenase type 3 (Homo sapiens); test: Inhibition of type-3 17 beta-hydroxysteroid dehydrogenase expressed in HEK293 cells at 3 uM 37 degree C in pH 7.4; assay type: cell-based; in short: as §1
[5] = molecular target: T1, 17-beta-hydroxysteroid dehydrogenase type 3 (Homo sapiens); conditions: HEK293, 0.3 uM

Row | Compound | inhibition [1] [%] | inhibition [2] [%] | IC50 [3] [nM] | inhibition [4] [%] | inhibition [5] [%]
1 | C[C@]12CC[C@]3(CCC(=O)O3)CC1CC[C@@H]1[C@@H]2CC[C@]2(C)C(=O)CC[C@@H]12 (stereo not given in full) | 93 | 50 |  |  | 
2 | C[C@]12CC[C@@](O)(Cc3ccccc3)CC1CC[C@@H]1[C@@H]2CC[C@]2(C)C(=O)CC[C@@H]12 (stereo not given in full) | 39 | 10 |  |  | 
3 | CO[C@]1(Cc2ccccc2)CC[C@@]2(C)C(CC[C@@H]3[C@@H]2CC[C@]2(C)C(=O)CC[C@@H]32)C1 (stereo not given in full) | 93 | 91 | 154 |  | 
4 | C[C@]12CC[C@](O)(CCCc3ccccc3)CC1CC[C@@H]1[C@@H]2CC[C@]2(C)C(=O)CC[C@@H]12 (stereo not given in full) |  | 93 |  | 97 | 
5 | CCO[C@@H]1CC[C@@]2(C)C(CC[C@@H]3[C@@H]2CC[C@]2(C)C(=O)CC[C@@H]32)C1 (stereo not given in full) | 95 | 69 |  |  | 
6 | C[C@]1(O)CC[C@@]2(C)C(CC[C@@H]3[C@@H]2CC[C@]2(C)C(=O)CC[C@@H]32)C1 (stereo not given in full) | 16 | 9 |  |  | 
7 | C[C@]12CC[C@](O)(CCCO)CC1CC[C@@H]1[C@@H]2CC[C@]2(C)C(=O)CC[C@@H]12 (stereo not given in full) | 74 | 17 |  |  | 
8 | C=CCO[C@@H]1CC[C@@]2(C)C(CC[C@@H]3[C@@H]2CC[C@]2(C)C(=O)CC[C@@H]32)C1 (stereo not given in full) | 95 | 73 |  |  | 
9 | C[C@]12CC[C@@H](OCCCBr)CC1CC[C@@H]1[C@@H]2CC[C@]2(C)C(=O)CC[C@@H]12 (stereo not given in full) | 93 | 56 |  |  | 
10 | C=CC[C@@]1(O)CC[C@@]2(C)C(CC[C@@H]3[C@@H]2CC[C@]2(C)C(=O)CC[C@@H]32)C1 (stereo not given in full) | 76 | 31 |  |  | 
11 | CCCC[C@@]1(O)CC[C@@]2(C)C(CC[C@@H]3[C@@H]2CC[C@]2(C)C(=O)CC[C@@H]32)C1 (stereo not given in full) | 92 | 88 | 116 |  | 
12 | CCCCCCO[C@@H]1CC[C@@]2(C)C(CC[C@@H]3[C@@H]2CC[C@]2(C)C(=O)CC[C@@H]32)C1 (stereo not given in full) | 92 | 45 |  |  | 
13 | C[C@]12CC[C@@H](OCCC(=O)O)CC1CC[C@@H]1[C@@H]2CC[C@]2(C)C(=O)CC[C@@H]12 (stereo not given in full) | 48 | 7 |  |  | 
14 | CC(O)CO[C@@H]1CC[C@@]2(C)C(CC[C@@H]3[C@@H]2CC[C@]2(C)C(=O)CC[C@@H]32)C1 (stereo not given in full) | 89 | 40 |  |  | 
15 | C[C@]12CC[C@@H](OCCCO)CC1CC[C@@H]1[C@@H]2CC[C@]2(C)C(=O)CC[C@@H]12 (stereo not given in full) | 86 | 38 |  |  | 
16 | C[C@]12CC[C@@](O)(CCCO)CC1CC[C@@H]1[C@@H]2CC[C@]2(C)C(=O)CC[C@@H]12 (stereo not given in full) | 17 | 2 |  |  | 

Row | Compound | inhibition [1] [%] | inhibition [2] [%] | IC50 [3] [nM] | inhibition [4] [%] | inhibition [5] [%]
17 | CO[C@]1(CCC2CCCCC2)CC[C@@]2(C)C(CC[C@@H]3[C@@H]2CC[C@]2(C)C(=O)CC[C@@H]32)C1 (stereo not given in full) | 88 | 80 | 354 |  | 
18 | CO[C@@H]1CC[C@@]2(C)C(CC[C@@H]3[C@@H]2CC[C@]2(C)C(=O)CC[C@@H]32)C1 (stereo not given in full) | 94 | 83 |  |  | 
19 | CCO[C@]1(Cc2ccccc2)CC[C@@]2(C)C(CC[C@@H]3[C@@H]2CC[C@]2(C)C(=O)CC[C@@H]32)C1 (stereo not given in full) | 92 | 80 | 352 |  | 
20 | C[C@]12CC[C@@]3(CCC(=O)O3)CC1CC[C@@H]1[C@@H]2CC[C@]2(C)C(=O)CC[C@@H]12 (stereo not given in full) | 53 | 9 |  |  | 
21 | CCCCCCO[C@]1(Cc2ccccc2)CC[C@@]2(C)C(CC[C@@H]3[C@@H]2CC[C@]2(C)C(=O)CC[C@@H]32)C1 (stereo not given in full) | 28 | 24 |  |  | 
22 | C[C@]12CCC3(CCCO3)CC1CC[C@@H]1[C@@H]2CC[C@]2(C)C(=O)CC[C@@H]12 (stereo not given in full) | 94 | 3 |  |  | 
23 | CCCCCCCCCCCC[C@@]1(O)CC[C@@]2(C)C(CC[C@@H]3[C@@H]2CC[C@]2(C)C(=O)CC[C@@H]32)C1 (stereo not given in full) | 77 | 50 |  |  | 
24 | C=C[C@@]1(O)CC[C@@]2(C)C(CC[C@@H]3[C@@H]2CC[C@]2(C)C(=O)CC[C@@H]32)C1 (stereo not given in full) | 94 | 77 |  |  | 
25 | CCCO[C@@H]1CC[C@@]2(C)C(CC[C@@H]3[C@@H]2CC[C@]2(C)C(=O)CC[C@@H]32)C1 (stereo not given in full) | 93 | 49 |  |  | 
26 | C[C@]12CC[C@H](O)CC1CC[C@@H]1[C@@H]2CC[C@]2(C)C(=O)CC[C@@H]12 (stereo not given in full) | 18 | 1 |  |  | 
27 | C=CC[C@]1(O)CC[C@@]2(C)C(CC[C@@H]3[C@@H]2CC[C@]2(C)C(=O)CC[C@@H]32)C1 (stereo not given in full) | 36 | 14 |  |  | 
28 | CCCO[C@]1(Cc2ccccc2)CC[C@@]2(C)C(CC[C@@H]3[C@@H]2CC[C@]2(C)C(=O)CC[C@@H]32)C1 (stereo not given in full) | 87 | 60 |  |  | 
29 | C[C@]12CC[C@@](O)(c3ccccc3)CC1CC[C@@H]1[C@@H]2CC[C@]2(C)C(=O)CC[C@@H]12 (stereo not given in full) | 39 | 7 |  |  | 
30 | CC(C)(C)[C@@]1(O)CC[C@@]2(C)C(CC[C@@H]3[C@@H]2CC[C@]2(C)C(=O)CC[C@@H]32)C1 (stereo not given in full) | 93 |  | 142 |  | 89
31 | CO[C@]1(CCc2ccccc2)CC[C@@]2(C)C(CC[C@@H]3[C@@H]2CC[C@]2(C)C(=O)CC[C@@H]32)C1 (stereo not given in full) | 95 | 61 | 73 |  | 
32 | CCC[C@]1(O)CC[C@@]2(C)C(CC[C@@H]3[C@@H]2CC[C@]2(C)C(=O)CC[C@@H]32)C1 (stereo not given in full) | 33 | 9 |  |  | 

— ChEMBL document CHEMBL1141146, “Androsterone 3alpha-ether-3beta-substituted and androsterone 3beta-substituted derivatives as inhibitors of type 3 17beta-hydroxysteroid dehydrogenase: chemical synthesis and structure-activity relationship” (J Med Chem, 2005)
